From ChEMBL document CHEMBL5058577, “EUbOPEN Chemogenomics Library 2 (Multiplex)” (2022)

System: U2OS
Assay: Multiplex assay against U2OS
Format: toxicity, cell-based
Settings: human
Method in brief: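 Phenotypes for tubulin, mitochondrial mass and membrane permeability are expressed as per cents of healthy-nucleus cells. Cells were stained live at seeding with Hoechst33342, BioTracker Green Microtubule Cytoskeleton Dye, MitoTracker Red and Annexin V Alexa Fluor 680, then imaged after compound addition on a CQ1 microscope at 37°C and 5% CO2. Machine-learning gating in CellPathfinder separated Hoechst high-intensity objects from normal cells, divided normal cells by nuclear state (healthy, pyknosed, fragmented) and divided pyknosed cells into mitotic or apoptotic.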

[1] = 12 h, 1 µM, compound concentration 1 uM, replicate 1
[2] = 12 h, 1 µM, compound concentration 1 uM, replicate 2
[3] = 12 h, 10 µM, compound concentration 10 uM, replicate 1
[4] = 12 h, 10 µM, compound concentration 10 uM, replicate 2
[5] = 24 h, 1 µM, compound concentration 1 uM, replicate 1
[6] = 24 h, 1 µM, compound concentration 1 uM, replicate 2
[7] = 24 h, 10 µM, compound concentration 10 uM, replicate 1
[8] = 24 h, 10 µM, compound concentration 10 uM, replicate 2
[9] = 48 h, 1 µM, compound concentration 1 uM, replicate 1
[10] = 48 h, 1 µM, compound concentration 1 uM, replicate 2
[11] = 48 h, 10 µM, compound concentration 10 uM, replicate 1
[12] = 48 h, 10 µM, compound concentration 10 uM, replicate 2

CC(C)c1noc(N2CCC(COc3ccc(-c4ccc(S(C)(=O)=O)cc4)nc3)CC2)n1 [GSK-1292263] was tested, and the “Population Apoptotic (%)” value [1] was 72%, the “Population Fragmented Nuclei (%)” value [1] was 27% and the “Population Healthy Nuclei (%)” value [1] was 62%. For the same compound, the “Population Hoechst High Intensity Objects (%)” value [1] was 2%, the “Population Membrane Permeable-Phenotype (%)” value [1] was 3% and the “Population Mitochondria Different-Phenotype (%)” value [1] was 2%. For the same compound, the “Population Mitotic Cells (%)” value [1] was 27%, the “Population Normal (%)” value [1] was 97% and the “Population Pyknosed Nuclei (%)” value [1] was 10%. The “Population Tubulin-Different-Phenotype (%)” value [1] was 0%, the “Total Cell Count” value [1] was 177 and the “Population Apoptotic (%)” value [2] was 100%. The “Population Fragmented Nuclei (%)” value [2] was 16%, the “Population Healthy Nuclei (%)” value [2] was 77% and the “Population Hoechst High Intensity Objects (%)” value [2] was 1%. The “Population Membrane Permeable-Phenotype (%)” value [2] was 4%, the “Population Mitochondria Different-Phenotype (%)” value [2] was 0% and the “Population Mitotic Cells (%)” value [2] was 0%. For the same compound, the “Population Normal (%)” value [2] was 98%, the “Population Pyknosed Nuclei (%)” value [2] was 5% and the “Population Tubulin-Different-Phenotype (%)” value [2] was 2%. The “Total Cell Count” value [2] was 114, the “Population Apoptotic (%)” value [3] was 90% and the “Population Fragmented Nuclei (%)” value [3] was 31%. For the same compound, the “Population Healthy Nuclei (%)” value [3] was 60%, the “Population Hoechst High Intensity Objects (%)” value [3] was 2% and the “Population Membrane Permeable-Phenotype (%)” value [3] was 10%. For the same compound, the “Population Mitochondria Different-Phenotype (%)” value [3] was 6%, the “Population Mitotic Cells (%)” value [3] was 10% and the “Population Normal (%)” value [3] was 97%. For the same compound, the “Population Pyknosed Nuclei (%)” value [3] was 7%, the “Population Tubulin-Different-Phenotype (%)” value [3] was 6% and the “Total Cell Count” value [3] was 262. For the same compound, the “Population Apoptotic (%)” value [4] was 100%, the “Population Fragmented Nuclei (%)” value [4] was 20% and the “Population Healthy Nuclei (%)” value [4] was 73%. The “Population Hoechst High Intensity Objects (%)” value [4] was 0%, the “Population Mitochondria Different-Phenotype (%)” value [4] was 8% and the “Population Mitotic Cells (%)” value [4] was 0%. For the same compound, the “Population Normal (%)” value [4] was 100%, the “Population Pyknosed Nuclei (%)” value [4] was 5% and the “Total Cell Count” value [4] was 134. The “Population Apoptotic (%)” value [5] was 63%, the “Population Fragmented Nuclei (%)” value [5] was 32% and the “Population Healthy Nuclei (%)” value [5] was 57%. The “Population Hoechst High Intensity Objects (%)” value [5] was 1%, the “Population Membrane Permeable-Phenotype (%)” value [5] was 5% and the “Population Mitochondria Different-Phenotype (%)” value [5] was 2%. For the same compound, the “Population Mitotic Cells (%)” value [5] was 36%, the “Population Normal (%)” value [5] was 98% and the “Population Pyknosed Nuclei (%)” value [5] was 9%. For the same compound, the “Population Tubulin-Different-Phenotype (%)” value [5] was 3%, the “Total Cell Count” value [5] was 236 and the “Population Apoptotic (%)” value [6] was 66%. For the same compound, the “Population Fragmented Nuclei (%)” value [6] was 15%, the “Population Healthy Nuclei (%)” value [6] was 77% and the “Population Hoechst High Intensity Objects (%)” value [6] was 0%. The “Population Membrane Permeable-Phenotype (%)” value [6] was 2%, the “Population Mitotic Cells (%)” value [6] was 33% and the “Population Normal (%)” value [6] was 99%. For the same compound, the “Population Pyknosed Nuclei (%)” value [6] was 6%, the “Population Tubulin-Different-Phenotype (%)” value [6] was 1% and the “Total Cell Count” value [6] was 145. The “Population Apoptotic (%)” value [7] was 92%, the “Population Fragmented Nuclei (%)” value [7] was 25% and the “Population Healthy Nuclei (%)” value [7] was 65%. For the same compound, the “Population Hoechst High Intensity Objects (%)” value [7] was 0%, the “Population Membrane Permeable-Phenotype (%)” value [7] was 10% and the “Population Mitochondria Different-Phenotype (%)” value [7] was 3%. For the same compound, the “Population Mitotic Cells (%)” value [7] was 7%, the “Population Normal (%)” value [7] was 99% and the “Population Pyknosed Nuclei (%)” value [7] was 9%. The “Population Tubulin-Different-Phenotype (%)” value [7] was 3%, the “Total Cell Count” value [7] was 284 and the “Population Apoptotic (%)” value [8] was 66%. The “Population Fragmented Nuclei (%)” value [8] was 15%, the “Population Healthy Nuclei (%)” value [8] was 75% and the “Population Hoechst High Intensity Objects (%)” value [8] was 2%. The “Population Membrane Permeable-Phenotype (%)” value [8] was 6%, the “Population Mitochondria Different-Phenotype (%)” value [8] was 5% and the “Population Mitotic Cells (%)” value [8] was 33%. For the same compound, the “Population Normal (%)” value [8] was 97%, the “Population Pyknosed Nuclei (%)” value [8] was 8% and the “Population Tubulin-Different-Phenotype (%)” value [8] was 2%. The “Total Cell Count” value [8] was 143, the “Population Apoptotic (%)” value [9] was 77% and the “Population Fragmented Nuclei (%)” value [9] was 23%. The “Population Healthy Nuclei (%)” value [9] was 69%, the “Population Hoechst High Intensity Objects (%)” value [9] was 2% and the “Population Membrane Permeable-Phenotype (%)” value [9] was 3%. For the same compound, the “Population Mitochondria Different-Phenotype (%)” value [9] was 3%, the “Population Mitotic Cells (%)” value [9] was 22% and the “Population Normal (%)” value [9] was 97%. The “Population Pyknosed Nuclei (%)” value [9] was 6%, the “Population Tubulin-Different-Phenotype (%)” value [9] was 2% and the “Total Cell Count” value [9] was 339. For the same compound, the “Population Apoptotic (%)” value [10] was 90%, the “Population Fragmented Nuclei (%)” value [10] was 15% and the “Population Healthy Nuclei (%)” value [10] was 74%. For the same compound, the “Population Hoechst High Intensity Objects (%)” value [10] was 1%, the “Population Membrane Permeable-Phenotype (%)” value [10] was 6% and the “Population Mitochondria Different-Phenotype (%)” value [10] was 2%. The “Population Mitotic Cells (%)” value [10] was 10%, the “Population Normal (%)” value [10] was 98% and the “Population Pyknosed Nuclei (%)” value [10] was 10%. For the same compound, the “Population Tubulin-Different-Phenotype (%)” value [10] was 1%, the “Total Cell Count” value [10] was 201 and the “Population Apoptotic (%)” value [11] was 87%. For the same compound, the “Population Fragmented Nuclei (%)” value [11] was 22%, the “Population Healthy Nuclei (%)” value [11] was 68% and the “Population Hoechst High Intensity Objects (%)” value [11] was 4%. For the same compound, the “Population Membrane Permeable-Phenotype (%)” value [11] was 6%, the “Population Mitochondria Different-Phenotype (%)” value [11] was 2% and the “Population Mitotic Cells (%)” value [11] was 12%. For the same compound, the “Population Normal (%)” value [11] was 95%, the “Population Pyknosed Nuclei (%)” value [11] was 9% and the “Population Tubulin-Different-Phenotype (%)” value [11] was 2%. The “Total Cell Count” value [11] was 354, the “Population Apoptotic (%)” value [12] was 83% and the “Population Fragmented Nuclei (%)” value [12] was 12%. The “Population Healthy Nuclei (%)” value [12] was 77%, the “Population Hoechst High Intensity Objects (%)” value [12] was 1% and the “Population Membrane Permeable-Phenotype (%)” value [12] was 5%. The “Population Mitochondria Different-Phenotype (%)” value [12] was 4%, the “Population Mitotic Cells (%)” value [12] was 16% and the “Population Normal (%)” value [12] was 98%. For the same compound, the “Population Tubulin-Different-Phenotype (%)” value [12] was 4% and the “Total Cell Count” value [12] was 189.
